According to paper PMC7893122 (Acta Pharmaceutica Sinica. B, 2020):

Assays:
BRD4 (BD1) = BRD4 (BD1) (Homo sapiens, UniProt O60885); test: Homogeneous time-resolved fluorescence binding assay, BRD4; conditions: IC50 BRD4 (BD1), mean ± SD from three separate experiments
[1] = tested on: HH signaling pathway (GLI-responsive firefly luciferase reporter); test: Dual luciferase reporter assay; format: cell-based; conditions: read-out: IC50 GLI-luc reporter
hERG channel = hERG channel (Homo sapiens, UniProt Q12809); test: hERG inhibition; format: cell-based
[2] = Pharmacokinetics in Sprague–Dawley rats; format: in vivo; conditions: rat
H3132 = test: Cell growth inhibition; format: cell-based; conditions: 72 h
Procedure, shortened: (§1)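 Cells seeded in 96-well plates and incubated overnight. DMSO stocks of test compound were thawed at room temperature, diluted with saline to working concentrations, and added for 72 h. Growth read by CCK-8 assay, giving IC50/GI50.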

N87 = test: Cell growth inhibition; format: cell-based; conditions: 72 h
Procedure, shortened: as §1

HT1080 = test: Cell growth inhibition; format: cell-based; conditions: Homo sapiens, HT-1080, 72 h
Procedure, shortened: as §1

Colo680N = test: Cell growth inhibition; format: cell-based; conditions: Homo sapiens, COLO-680N, 72 h
Procedure, shortened: as §1

HSC-2 = test: Cell growth inhibition; format: cell-based; conditions: Homo sapiens, HSC-2, 72 h
Procedure, shortened: as §1

KYSE450 = test: Cell growth inhibition; format: cell-based; conditions: Homo sapiens, KYSE-450, 72 h
Procedure, shortened: as §1

TOV-21G = test: Cell growth inhibition; format: cell-based; conditions: Homo sapiens, TOV21G, 72 h
Procedure, shortened: as §1

CAL27 = test: Cell growth inhibition; format: cell-based; conditions: Homo sapiens, CAL-27, 72 h
Procedure, shortened: as §1

SKM-1 = test: Cell growth inhibition; format: cell-based; conditions: Homo sapiens, SKM-1, 72 h
Procedure, shortened: as §1

H1975 = test: Cell growth inhibition; format: cell-based; conditions: Homo sapiens, NCI-H1975, 72 h
Procedure, shortened: as §1

DOHH-2 = test: Cell growth inhibition; format: cell-based; conditions: Homo sapiens, DOHH-2, 72 h
Procedure, shortened: as §1

CHL normal cell line = test: Cell growth inhibition; format: cell-based; conditions: 72 h
Procedure, shortened: as §1

GLI1 = test: GLI-luciferase activity in light2 cells after transfection with GLI1; format: cell-based; conditions: read-out: IC50, GLI-luciferase activity provoked by forced expression of GLI1
Procedure, shortened: (§2)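 Light2 cells (NIH-3T3 stably carrying GLI-responsive firefly luciferase and renilla expression vector) lipofected with FLAG-GLI1 or MYC-GLI2-FL. Test compound added 24 h post-transfection, then 36 h exposure. Dual-luciferase read-out, firefly normalised to TK-renilla.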

GLI2 = test: GLI-luciferase activity in light2 cells after transfection with GLI2; format: cell-based; conditions: read-out: IC50, GLI-luciferase activity provoked by forced expression of GLI2
Procedure, shortened: as §2

SMO^WT = test: GLI-luciferase activity in light2 cells with ectopic SMO^WT; format: cell-based; conditions: read-out: IC50, GLI-luciferase activity induced by SMO^WT
Procedure, shortened: (§3)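 NIH-3T3-derived light2 reporter cells (stable GLI-responsive firefly luciferase plus renilla vector) with forced SMO expression, exposed to test compound for 36 h. Dual-luciferase kit read-out; firefly signal normalised to TK-renilla.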

SMO^D473H = test: GLI-luciferase activity in light2 cells with ectopic SMO^D473H; format: cell-based; conditions: read-out: IC50, GLI-luciferase activity induced by SMO^D473H
Procedure, shortened: as §3

SMO^W535L = test: GLI-luciferase activity in light2 cells with ectopic SMO^W535L; format: cell-based; conditions: read-out: IC50, GLI-luciferase activity induced by SMO^W535L
Procedure, shortened: as §3

endogenous GLI2 = test: Western blot of endogenous GLI2 in light2 cells; format: cell-based; conditions: 25 at 10 and 100 nmol/L, GDC-0449 100 nmol/L
Procedure, shortened: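 Light2 cells treated with test compound, lysed in LDS sample buffer, and run on SDS-PAGE. Immunoblotting used anti-GLI2 (1:1000), with GAPDH (1:5000) as reference.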

GLI2-MYC = test: Western blot of exogenous GLI2-MYC in transfected light2 cells; format: cell-based; conditions: light2 cells transfected with GLI2-MYC
Procedure, shortened: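 Light2 cells lipofected with FLAG-GLI1 or MYC-GLI2-FL; test compound added 24 h after transfection. Lysis in LDS sample buffer, then SDS-PAGE. Immunoblots probed with tag or GLI2 antibodies (1:1000), with GAPDH (1:5000) as reference.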

[3] = tested on: SMOA1 MB allografts (SMO^W539L); test: SMOA1 MB allograft model; format: in vivo, nude mice; conditions: bid
Procedure, shortened: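 Primary SMOA1 MB allografts from ND2:SMOA1 transgenic mice grafted subcutaneously into nude mice. Dosing started at 100–150 mm3 tumour size: test compound p.o. twice daily, vehicle 0.5% CMC-Na, n ≥ 3 per group. Caliper measurement every 3 days; volume = 0.5 × length × width². Body weight tracked; group means ± SEM.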

[4] = Sprague-Dawley, plasma, iv, 1 mg/kg
[5] = Sprague-Dawley, plasma, po, 3 mg/kg

Chain of hERG channel (Q12809 whole entry): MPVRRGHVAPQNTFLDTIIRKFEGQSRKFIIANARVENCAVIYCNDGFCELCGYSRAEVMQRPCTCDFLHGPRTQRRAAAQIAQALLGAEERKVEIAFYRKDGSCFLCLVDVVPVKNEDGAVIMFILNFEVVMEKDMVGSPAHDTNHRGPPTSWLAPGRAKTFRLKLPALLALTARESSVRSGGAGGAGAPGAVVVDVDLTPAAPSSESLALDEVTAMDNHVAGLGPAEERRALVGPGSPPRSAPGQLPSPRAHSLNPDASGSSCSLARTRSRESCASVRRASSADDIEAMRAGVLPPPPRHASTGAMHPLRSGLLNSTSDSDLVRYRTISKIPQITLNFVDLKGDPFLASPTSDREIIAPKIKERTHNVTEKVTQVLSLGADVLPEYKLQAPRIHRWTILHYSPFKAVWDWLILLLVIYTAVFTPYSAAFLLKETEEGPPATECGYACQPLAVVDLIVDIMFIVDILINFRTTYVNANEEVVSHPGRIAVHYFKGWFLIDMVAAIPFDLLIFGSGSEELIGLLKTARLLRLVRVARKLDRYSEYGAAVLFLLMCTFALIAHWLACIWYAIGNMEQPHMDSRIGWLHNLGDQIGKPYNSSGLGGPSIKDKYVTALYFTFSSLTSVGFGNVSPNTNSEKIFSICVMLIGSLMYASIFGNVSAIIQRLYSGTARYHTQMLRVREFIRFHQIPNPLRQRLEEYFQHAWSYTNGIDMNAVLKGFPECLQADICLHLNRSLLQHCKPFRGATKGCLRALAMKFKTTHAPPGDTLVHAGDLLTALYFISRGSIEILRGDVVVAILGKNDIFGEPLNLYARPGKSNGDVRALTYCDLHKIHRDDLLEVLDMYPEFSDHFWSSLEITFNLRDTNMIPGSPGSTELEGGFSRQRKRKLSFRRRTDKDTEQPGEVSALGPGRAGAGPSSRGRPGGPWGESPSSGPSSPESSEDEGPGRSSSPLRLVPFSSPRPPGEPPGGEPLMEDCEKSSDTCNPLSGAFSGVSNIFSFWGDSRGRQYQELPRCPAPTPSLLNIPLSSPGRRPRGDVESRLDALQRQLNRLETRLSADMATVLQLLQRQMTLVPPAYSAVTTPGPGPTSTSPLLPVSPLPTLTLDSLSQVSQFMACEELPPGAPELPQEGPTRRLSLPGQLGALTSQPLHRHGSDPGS

For `Cn1cc(-c2cc(N3CCCCS3(=O)=O)ccc2Oc2ccc(F)cc2F)c2c(F)c[nH]c2c1=O` [Compound 25], the IC50 (BRD4 (BD1)) was 1.51 ± 0.43 nM, the IC50 [1] was 0.48 ± 0.08 nM and the IC50 (hERG channel) was 27300 nM. The AUC(0-inf) [2, 4] was 614 ng·h/mL, the AUC(0-t) [2, 4] was 614 ng·h/mL and the MRT inf [2, 4] was 46.2 min. It also gave a clearance [2, 4] of 27.2 mL/min/kg, a half-life [2, 4] of 32.4 min and an AUC(0-inf) [2, 5] of 406 ng·h/mL. For the same molecule, the AUC(0-t) [2, 5] was 406 ng·h/mL, the Cmax [2, 5] was 503 ng/mL and the MRT inf [2, 5] was 57 min. For the same molecule, the Tmax [2, 5] was 15 min, the half-life [2, 5] was 57.6 min and the Vss_obs ([2]; i.v. 1 mg/kg) was 1.258 L/kg. The GI50 (H3132) was 140 nM, the GI50 (N87) was 130 nM and the GI50 (HT1080) was 1000 nM. The GI50 (Colo680N) was 2300 nM, the GI50 (HSC-2) was 770 nM and the GI50 (KYSE450) was 1600 nM. It also gave a GI50 (TOV-21G) of 23 nM, a GI50 (CAL27) of 110 nM and a GI50 (SKM-1) of 19 nM. The GI50 (H1975) was 34 nM, the GI50 (DOHH-2) was 6.6 nM and the GI50 (CHL normal cell line) was greater than 10000 nM. For the same molecule, the IC50 (GLI1) was 0.97 nM, the IC50 (GLI2) was 2.2 nM and the IC50 (SMO^WT) was 1.16 nM. For the same molecule, the IC50 (SMO^D473H) was 1.44 nM, the IC50 (SMO^W535L) was 1.13 nM and the “Effect on abundance of endogenous GLI2 proteins” value (endogenous GLI2) was “dramatically reduced”. For the same molecule, the “Effect on expression of exogenous GLI2-MYC” value (GLI2-MYC) was “failed to inhibit”, the Tolerability ([3]; 5 mg/kg p.o.) was “well tolerant” and the “tumor growth inhibition (TGI)” value ([3]; 5 mg/kg p.o., Fig. 6A) was 83.3%. For the same molecule, the Tolerability ([3]; 10 mg/kg p.o.) was “well tolerant”, the “tumor growth inhibition (TGI)” value ([3]; 10 mg/kg p.o., Fig. 5A) was 88.2% and the Body weight change ([3]; 10 mg/kg p.o., Fig. 5B) was “No obvious body weight loss”. The “tumor growth inhibition (TGI)” value ([3]; 10 mg/kg p.o., Fig. 6A) was 87.6%.
